Rows were chosen to be rich in hits. Some 1.9% of all compounds tested hit in one or more screens of this group.
CHRM4 agonist: human M4 muscarinic receptor agonists, primary screen, CHO-K1 cells, Fluo-8 calcium fluorescence. Muscarinic acetylcholine receptor M4 (Homo sapiens), P08173. hit rate 0.14% among 360,000. AID 624127, 2012. activation, % at 3 µM. CHO-K1 hM4/Gqi5; vehicle 0%, full acetylcholine response 100%;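 active = activation above the run mean over all test wells plus 3 SD, cut at about 32% in these data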;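 also: peak over basal fluorescence ratio per well then scaled between controls; 0% = DMSO wells and 100% = acetylcholine at EC100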
Target sequence (P08173 whole entry, looked up): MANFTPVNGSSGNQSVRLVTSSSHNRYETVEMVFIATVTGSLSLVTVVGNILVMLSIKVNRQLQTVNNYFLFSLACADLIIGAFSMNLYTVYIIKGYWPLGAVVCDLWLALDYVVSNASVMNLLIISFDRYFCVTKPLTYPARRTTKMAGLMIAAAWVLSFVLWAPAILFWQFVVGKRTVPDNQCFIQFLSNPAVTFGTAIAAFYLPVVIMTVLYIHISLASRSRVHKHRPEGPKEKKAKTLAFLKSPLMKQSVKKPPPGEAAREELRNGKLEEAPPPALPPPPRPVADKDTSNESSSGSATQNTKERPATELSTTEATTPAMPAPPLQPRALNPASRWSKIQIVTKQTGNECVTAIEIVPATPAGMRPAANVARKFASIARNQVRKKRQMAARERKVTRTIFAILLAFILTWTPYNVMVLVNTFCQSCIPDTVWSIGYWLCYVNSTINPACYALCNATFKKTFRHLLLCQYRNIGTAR
CHRM5 PAM: human M5 muscarinic receptor positive allosteric modulators, primary screen, CHO-K1 cells, Fluo-8 calcium fluorescence; hit rate 0.3% among 360,000; activation, % at 3 µM; Muscarinic acetylcholine receptor M5 (Homo sapiens), P08912; CHO-K1 hM5, ACh EC20 PAM; 0% = ACh EC20, 100% = ACh EC100; AID 624038, 2012;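 active = activation above the run cutoff, the mean activation of all test compounds plus 3 SD, cut at about 18% in these data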
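System: CHO-K1 hM5 cells. Reagent: acetylcholine, EC20 level. Compound dosing: single dose, 3 µM nominal final test concentration. Timing: Post-acetylcholine fluorescence recording 140 s. Detection: Fluo-8 calcium fluorescence. Read-out: % activation, ACh-normalized. Benchmarks: ACh EC20 and EC100 wells. Repeats: singlicate, one well per test compound.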
CHRM5 antagonist: human M5 muscarinic receptor antagonists, primary screen, CHO cells, Fluo-8 calcium fluorescence; Muscarinic acetylcholine receptor M5 (Homo sapiens), P08912; CHO-hM5 cells, ACh EC80; inhibition, % at 3 µM; hit rate 0.59% among 360,000;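 active = inhibition above a per-plate cutoff, the mean of that plate's test compounds plus 3 SD, cut at about 27% in these data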;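 also: 0% = acetylcholine EC80 with DMSO and 100% = DMSO without agonist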
M4 antag: human M4 muscarinic receptor antagonists, primary screen, CHO cells, Fluo-8 calcium fluorescence; Muscarinic acetylcholine receptor M4 (Homo sapiens), P08173; CHO-hM4 cells, ACh EC80; inhibition, % at 3 µM; hit rate 0.73% among 360,000; AID 624125, 2012;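 active = inhibition above its plate's cutoff, the mean inhibition of sample wells plus 3 SD, cut at about 27% in these data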;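 also: 0% = acetylcholine EC80 with DMSO and 100% = DMSO without agonist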
M4 PAM: human M4 muscarinic receptor positive allosteric modulators, primary screen, CHO-K1 cells, Fluo-8 calcium fluorescence; AID 624126, 2012; hit rate 0.4% among 360,000; activation, % at 3 µM; Muscarinic acetylcholine receptor M4 (Homo sapiens), P08173; CHO-K1 hM4/Gqi5, ACh EC20; 0% = ACh EC20, 100% = maximal ACh;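 active = activation above its plate's cutoff, the mean activation of sample wells plus 3 SD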
CHRM5 agonist: human M5 muscarinic receptor agonists, primary screen, CHO-K1 cells, Fluo-8 calcium fluorescence | Muscarinic acetylcholine receptor M5 (Homo sapiens), P08912 | CHO-K1 hM5 cells; 0% DMSO wells, 100% maximal acetylcholine response | activation, % at 3 µM | hit rate 0.19% among 360,000;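 active = activation above the run's mean over test compounds plus 3 SD, cut at about 23% in these data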;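 also: signal is peak over basal fluorescence ratio across the kinetic read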
An asterisk follows results filed as active.

SMILES	CHRM4 agonist	CHRM5 PAM	CHRM5 antagonist	M4 antag	M4 PAM	CHRM5 agonist
O=C(COc1ncnc2ccc(Br)cc12)NC1CCCC1	2	4	-4	-11	25*	3
Cc1ccc(S(=O)(=O)N2C[C@H]3C(=O)C[C@@H](c4ccccc4F)N(S(=O)(=O)c4ccc(C)cc4)[C@H]3C[C@H]2c2ccccc2)cc1	2	-3	12	0	-3	5
CC1CCN(C(C)C(=O)Nc2cc(S(=O)(=O)N3CCCCC3)ccc2Cl)CC1 (stereo unspecified)	-2	-2	12	2	2	1
COc1ccc(/C=C/C(=O)Nc2ccccc2C(F)(F)F)cc1	1	1	-8	-10	21*	-5
CC(OCCN1CCCC1)(c1ccc(F)cc1)c1ccc(F)cc1	4	-20	36*	47*	-38	-7
O=C(Nc1ccccc1Cl)c1ccc2nc(N3CCOCC3)sc2c1	13	-9	3	-1	-3	5
COc1cccc(NC(=S)NNC(=O)c2c([N+](=O)[O-])c(C)nn2C)c1	1	3	-10	4	34*	3
CCC(C(=O)Nc1ccc(C(=O)Nc2ccccc2C(=O)O)cc1)c1ccccc1 (stereo unspecified)	-2	2	6	-3	17*	-1
COc1ccc(-n2ncc3c(Nc4cccc(C)c4)ncnc32)cc1	2	3	-9	-13	19*	-2
CC1(C)Cc2c(ccc3ccccc23)C2=C(C(=O)N3CCCC3)C(=O)C(=O)N21	-2	-2	17	-4	18*	7
Cc1c(C(=O)N2CCC(C)(C(=O)NS(=O)(=O)C3CC3)C2)oc2ccccc12 (stereo unspecified)	1	2	4	-8	17*	-1
CCN(CC)CC#CCC(O)(c1ccccc1)C1CCCC1 (stereo unspecified)	1	-23	95*	95*	-21	-6
O=C(Nc1ccc(N2CCN(C(=O)c3ccco3)CC2)c(Cl)c1)c1cc2ccccc2o1	18	-23	30*	51*	-16	2
O=C(O)c1ccc(NC2=C/C(=N/S(=O)(=O)c3cccs3)c3ccccc3C2=O)cc1	4	2	4	-1	3	1
c1ccc(-c2nc3ccccn3c2NCc2ccc3c(c2)OCO3)cc1	12	-21	11	-12	-11	1
Cc1ccc(C)c(OC(=O)c2cccc(S(=O)(=O)N3CCN(C)CC3)c2)c1	6	-1	4	0	-3	0
CCCC(=O)NC(=S)Nc1ccc(S(=O)(=O)Nc2ccc(OCC)cc2)cc1	17	3	6	-3	7	25*
CCCN1CCC(=O)N(CCSc2ccc(C)cc2)CC1	1	9	-3	5	4	-4
Cc1c(P(=S)(c2ccccc2)c2ccccc2)[n+]2ccccc2n1C/C=C/c1ccccc1	1	-18	22	29*	-11	-4
Cc1nnc(SCc2c(Cl)cccc2[N+](=O)[O-])s1	2	20*	2	-5	13	8
O=C(CN1C(=O)COc2ccccc21)c1cccc(Cl)c1	0	-9	4	31*	-16	-9
CC1CCN(c2nc3ccccc3n2CC(=O)c2ccccc2)CC1	1	-17	6	58*	-26	-8
CCNC(=O)C1(C)CCCN1C(=O)c1ccc(-c2ccccc2)cc1 (stereo unspecified)	1	-3	-3	-13	7	-1
CCCCCN1C(=O)Cn2c(nc3ccccc3c2=O)C1C (stereo unspecified)	2	18*	-19	-13	10	4
CCCCN(CC(=O)NC1CC1)S(=O)(=O)c1ccc(OCC)cc1	0	-2	3	29*	-6	0
SMILES	CHRM4 agonist	CHRM5 PAM	CHRM5 antagonist	M4 antag	M4 PAM	CHRM5 agonist
N#Cc1ccc(C(=O)NNC(=O)c2ccncc2)cc1	-1	4	11	6	-8	0
Cc1ccc2c(c1)/C(=N/OS(=O)(=O)c1ccccc1)CCS2	0	4	-4	-5	8	-1
COc1cccc(NC(=O)COC(=O)CCC2CCCC2)c1	2	11	7	2	5	-1
COc1ccc(C(=O)Nc2cc(Cl)ccc2OC(=O)c2ccc(OC)cc2)cc1	0	-3	5	-1	-2	-1
O=C(COC(=O)C1(c2ccccc2)CCCC1)N1CCNC1=O	1	5	3	-5	5	-6
Cc1cc(C)c2c(n1)sc1c(N3CCN(C)CC3)ncnc12	1	-1	8	17	25	0
CCC1CCCCN1C(=O)c1cc(COc2ccc3ncccc3c2)on1 (stereo unspecified)	22	-29	41*	5	-12	7
CCCCNc1c(-c2ccc(OC)c(SC(C)CC)c2)nc2cnccn12 (stereo unspecified)	5	-21	21	-1	-3	-6
CC(C)(C)n1nnnc1C(c1cccs1)N1CCN(Cc2ccccc2)CC1 (stereo unspecified)	0	-3	6	5	-2	-6
O=C1OCc2ccc([N+](=O)[O-])cc21	2	11	1	4	12	2
O=C(CSc1ccc(-c2nc3ccccc3[nH]2)cn1)Nc1ccc(S(=O)(=O)NC2CC2)cc1	9	-16	14	31*	-21	-2
O=C(N/C(=C/c1cccc([N+](=O)[O-])c1)C(=O)N1CCCCCC1)c1cccs1	1	0	-2	-6	8	0
Cc1noc(C)c1S(=O)(=O)Nc1ccc2c(c1)C(=O)N([C@H](C)CO)C[C@H](C)[C@@H](CN(C)C(=O)CCCN(C)C)OCCCC[C@@H](C)O2	1	4	-6	-12	3	1
Cc1ccc(C)c(N2CCN(CCCNC(=O)Cn3cc4c(n3)CCCCC4)CC2)c1	-3	-10	4	100*	-19	-1
O=C(c1ccco1)N1CCN(C(=S)Nc2ccc(Br)cc2Cl)CC1	3	4	-8	-3	2	-2
CCOC(=O)c1ccc(N=C2C(=S)N(c3ccc(C(=O)OCC)cc3)C(=N)N2/N=C/c2ccccc2)cc1	1	-20	87*	99*	-31	-7
COc1ccccc1N(C(C)=O)C1=C(Cl)C(=O)c2ccccc2C1=O	2	-8	35*	90*	-12	1

Bioassay records from PubChem BioAssay.
